Rows were chosen to be rich in hits. Some 2.2% of all compounds tested hit in one or more screens of this group.
Neddyl block: cullin neddylation inhibition. TR-FRET cullin neddylation, biochemical. inhibition, % at 25 µM. 360,000 tested, 0.58% active. AID 651699; in the data active means inhibition above about 36%
Target sequence (P61081 whole entry, looked up): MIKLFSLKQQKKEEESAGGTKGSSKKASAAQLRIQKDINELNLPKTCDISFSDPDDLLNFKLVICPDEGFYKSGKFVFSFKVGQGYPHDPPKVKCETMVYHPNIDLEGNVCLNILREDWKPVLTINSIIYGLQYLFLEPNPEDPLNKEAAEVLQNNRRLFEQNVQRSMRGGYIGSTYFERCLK
Target sequence (Q13564 whole entry, looked up): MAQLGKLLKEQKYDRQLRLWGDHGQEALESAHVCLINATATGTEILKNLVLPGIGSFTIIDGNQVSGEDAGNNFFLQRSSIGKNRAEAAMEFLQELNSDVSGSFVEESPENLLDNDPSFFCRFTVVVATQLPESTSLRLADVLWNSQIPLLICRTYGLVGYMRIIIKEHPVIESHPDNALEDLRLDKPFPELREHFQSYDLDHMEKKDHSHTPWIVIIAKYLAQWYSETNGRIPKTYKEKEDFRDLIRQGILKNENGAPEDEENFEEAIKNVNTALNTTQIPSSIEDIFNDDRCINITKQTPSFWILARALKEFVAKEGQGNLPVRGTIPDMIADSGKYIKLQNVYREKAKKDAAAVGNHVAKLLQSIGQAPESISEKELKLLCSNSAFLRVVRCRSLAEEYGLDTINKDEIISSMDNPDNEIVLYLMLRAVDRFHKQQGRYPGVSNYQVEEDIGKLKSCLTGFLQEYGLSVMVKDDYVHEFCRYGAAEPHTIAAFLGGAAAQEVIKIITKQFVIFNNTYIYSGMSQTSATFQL
PfM18AAP inh-1: PfM18AAP enzyme inhibition | AID 1822 | recombinant PfM18AAP, H-Glu-NHMec fluorogenic cleavage | 290,000 tested, 1.2% active | inhibition, % at 7.35 µM;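 active means inhibition above the campaign mean inhibition over all tested compounds plus 3 SD, cut at about 28% in these data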
PfG6PD inh: PfG6PD (Plasmodium falciparum) enzyme inhibition. PfGluPho enzyme, NADPH resazurin-diaphorase fluorescence. inhibition, % at 20 µM. 350,000 tested, 0.78% active;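 active means inhibition reaching at least a set limit at 20 µM in the primary screen, cut at about 59% in these data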
HKDC1 inhibitor: inhibitors of human hexokinase HKDC1; recombinant HKDC1, G6PDH/diaphorase resazurin coupled fluorescence; inhibition, % at 20 µM; 340,000 tested, 0.16% active; AID 493160;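 active means inhibition above about 35% when tested at 20 µM, limit read from the data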
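Assay system: recombinant HKDC1 hexokinase; detection: coupled resazurin fluorescence, excitation 525 nm, emission 613 nm; benchmarks: DMSO-plus-enzyme-mix negative control, buffer-substituted positive control; compound dosing: single 20 µM dose; schedule: 90 min at room temperature in dark; also added: glucose plus 1 mM ATP as hexokinase substrates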
PfM18AAP inh-2: confirmation of Plasmodium falciparum M18 aspartyl aminopeptidase inhibitors; shares compounds with PfM18AAP inh-1; recombinant PfM18AAP, H-Glu-NHMec fluorogenic cleavage; inhibition, % at 7.35 µM; 2,400 tested, 28% active;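 active means mean inhibition over replicate wells above the hit cutoff set for the earlier primary screen, cut at about 29% in these data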
CTSL1 counter: counter-screen for PFM18AAP inhibitors: confirmation of human cathepsin L inhibitors. purified cathepsin L1, Z-Leu-Arg-MCA fluorescence. shares compounds with PfM18AAP inh-1. inhibition, % at 5.96 µM. AID 2178. 2,400 tested, under 10 active;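 active means average inhibition across replicates above the hit cutoff set in the earlier primary screen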
Of the large screens only hits and unclear results are named; the others gave an inactive call (follow-up assays come after a bar, where shown).

CCc1nnc(N/N=C/c2cc(Br)c(O)cc2O)n1N	PfM18AAP inh-1 62 | PfM18AAP inh-2 54 | CTSL1 counter inactive
Cc1cc(C)cc(OCC(=O)OC(C)C(=O)Nc2c(C)n(C)n(-c3ccccc3)c2=O)c1 (stereo unspecified)	none (no result: PfM18AAP inh-1)
CCOc1cc(N2CCOCC2)c(OCC)cc1NC(=O)CSc1ncn[nH]1	PfM18AAP inh-1 49 | PfM18AAP inh-2 inactive | CTSL1 counter inactive
Oc1ccccc1N1CCN(c2ncccn2)CC1	PfM18AAP inh-1 42.1 | PfM18AAP inh-2 inactive | CTSL1 counter inactive
CCOc1ccc(-c2nnc3sc(COc4ccccc4)nn23)cc1	none
CCc1ccccc1NC(=O)Nn1cnnc1	PfM18AAP inh-1 56 | PfM18AAP inh-2 38 | CTSL1 counter inactive
Cc1nnc(N/N=C/c2ccco2)n1N	none
O=C(CSc1ccc(Cl)cc1)Nn1cnnc1	PfM18AAP inh-1 40 | PfM18AAP inh-2 52 | CTSL1 counter inactive
Cc1ccc(SCC(=O)NC(=O)c2ccccc2Br)c(C)c1	none (no result: PfM18AAP inh-1)
O=C1NC(=S)CN1c1ccccc1	PfM18AAP inh-1 42 | PfM18AAP inh-2 inactive | CTSL1 counter inactive
Cc1cc(N/N=C/c2ccc(O)cc2O)nc(-c2ccccc2O)n1	PfM18AAP inh-1 52.2 | PfM18AAP inh-2 53.7 | CTSL1 counter inactive
CN(CC(=O)Nn1cnnc1)S(=O)(=O)c1cc(Cl)ccc1Cl	PfM18AAP inh-1 44 | PfM18AAP inh-2 45 | CTSL1 counter inactive
CC1=CC(=Nc2c(C)n(C)n(-c3ccccc3)c2=O)C=CC1=O	none (no result: Neddyl block, PfG6PD inh, HKDC1 inhibitor)
CCOC(=O)N1c2ccccc2Sc2ccccc21	none
C/C(=N\Nc1ccc2nncn2n1)c1ccco1	PfM18AAP inh-1 44.7 | PfM18AAP inh-2 inactive | CTSL1 counter inactive
Nn1cnnc1N/N=C/c1ccc(Cl)cc1Cl	PfM18AAP inh-1 48.5 | PfM18AAP inh-2 inactive | CTSL1 counter inactive
COc1ccc(/C(O)=C2/C(=O)C(=O)N(CCCN3CCOCC3)C2c2ccc(Cl)cc2)cc1 (stereo unspecified)	none (no result: PfM18AAP inh-1, HKDC1 inhibitor)
COc1ccc(OC)c(/C(C)=N/Nc2ccc(C(=O)O)cc2)c1	none
N#CCC(=O)NN=C1CCCCCCCCCCC1	PfM18AAP inh-1 53.7 | PfM18AAP inh-2 inactive | CTSL1 counter inactive
COc1ccc2cc(C(N)=O)c(=Nc3ccccc3)oc2c1	none
COc1ccc(S(=O)(=O)NNc2nc(C)cc(C)n2)cc1[N+](=O)[O-]	PfM18AAP inh-1 62.2 | PfM18AAP inh-2 39.0 | CTSL1 counter inactive
C=C(C)Cn1c(C)cc(C)c(S(=O)(=O)c2ccc(C)cc2)c1=O	none
CC(NC(=O)c1cccc(OC2CCN(C3CCN(C)CC3)CC2)c1)c1ccccc1 (stereo unspecified)	none
Cc1cccc(NC(=S)NCc2ccco2)n1	PfM18AAP inh-1 37.8 | PfM18AAP inh-2 inactive | CTSL1 counter inactive
CCCCN(C(=O)COc1ccc(C)cc1OC)c1c(N)n(CCC)c(=O)[nH]c1=O	none
CC(=O)C1=C(C)NC(SCc2cccc([N+](=O)[O-])c2)=C(C#N)C1c1ccco1 (stereo unspecified)	PfM18AAP inh-1 32 | PfM18AAP inh-2 inactive | CTSL1 counter inactive
O=C(O)C1CC(c2ccccc2)=Nc2ccccc2S1 (stereo unspecified)	none
O=C(Oc1ccc(C(=S)N2CCCCC2)cc1)c1ccccc1	PfM18AAP inh-1 37 | PfM18AAP inh-2 inactive | CTSL1 counter inactive
COc1cccc(/C=N/c2sc(Cc3ccccc3)c(C)c2C(N)=O)c1O	PfM18AAP inh-1 34 (not shown: Neddyl block) | PfM18AAP inh-2 inactive | CTSL1 counter inactive
CC(=O)C1=C(c2ccccc2)NC(=S)NC1c1ccc(O)c(O)c1 (stereo unspecified)	PfM18AAP inh-1 74 | PfM18AAP inh-2 68 | CTSL1 counter inactive
NS(=O)(=O)c1ccc(NC(=S)NC2CCCCCC2)cc1	PfM18AAP inh-1 44.2 | PfM18AAP inh-2 inactive | CTSL1 counter inactive
COc1cc(NC(=O)c2ccc(NC3=NC4CS(=O)(=O)CC4S3)cc2)cc(OC)c1OC (stereo unspecified)	none
CC(=O)Nc1ccc(NC(=O)CC2Nc3cccc4cccc(c34)NC2=O)cc1 (stereo unspecified)	PfM18AAP inh-1 32.5 | PfM18AAP inh-2 inactive | CTSL1 counter inactive
O=C1c2cccc3cccc(c23)C(=O)N1Cc1cccnc1	none
Cc1ccc2nc(-c3ccc(O)c(O)c3)cn2c1	PfM18AAP inh-1 69.9 | PfM18AAP inh-2 54.8 | CTSL1 counter inactive
COc1ccccc1NS(=O)(=O)c1ccc(C)c(C(=O)NCC(c2cccs2)N2CCOCC2)c1 (stereo unspecified)	none (no result: PfM18AAP inh-1)
COc1cc2c(C#Cc3cccnc3)c(-c3ccsc3)oc(=O)c2cc1OC	none (no result: PfM18AAP inh-1)
O=C(NC1CCCCCC1)C(=O)NC1CC1	none
CCCS(=O)(=O)N1CCC(C(=O)NCCCN(CC)c2cccc(C)c2)CC1	PfM18AAP inh-1 39.9 | PfM18AAP inh-2 inactive | CTSL1 counter inactive
CCn1c(/C=C/c2c(C)n(CC)c3ccccc23)nc2ccccc2c1=O	none
COC(=O)NC(=S)Nc1ccc(Oc2ccc(Cl)cc2)c(Cl)c1	none

Assay outcomes (PubChem)
